Experimental data taken from the M2OR odorant receptor database.

What was measured:
Settings in all cases: stereoisomer not certain
[1] = target: T1, OR10J5 (Homo sapiens) (UniProt Q8NHC4)
T1 sequence (whole entry): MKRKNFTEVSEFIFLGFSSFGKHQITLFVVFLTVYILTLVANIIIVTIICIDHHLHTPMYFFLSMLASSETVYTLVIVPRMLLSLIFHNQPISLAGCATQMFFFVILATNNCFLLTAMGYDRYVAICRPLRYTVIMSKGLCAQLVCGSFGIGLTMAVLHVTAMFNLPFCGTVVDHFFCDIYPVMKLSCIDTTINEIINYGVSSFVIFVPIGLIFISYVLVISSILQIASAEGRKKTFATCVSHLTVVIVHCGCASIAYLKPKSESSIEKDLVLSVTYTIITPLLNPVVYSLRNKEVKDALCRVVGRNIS
In short: (§1)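 Each receptor–molecule pair is labelled responsive or non-responsive (inactive) according to whether the original authors judged the measured signal statistically different from baseline. The data were taken from the main text and supplementary material of published papers and checked for typos and inconsistencies. Assay methods differed by source, with transient luciferase assays in mammalian cell lines being common.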

[2] = target: OR10H3 (Homo sapiens) (UniProt O60404)
In short: as §1

[3] = target: OR10H4 (Homo sapiens) (UniProt Q8NGA5)
In short: as §1

[4] = target: OR10H5 (Homo sapiens) (UniProt Q8NGA6)
In short: as §1

[5] = target: OR10J3 (Homo sapiens) (UniProt Q5JRS4)
In short: as §1

[6] = target: OR10J4 (Homo sapiens) (UniProt P0C629)
In short: as §1

[7] = target: OR10K1 (Homo sapiens) (UniProt Q8NGX5)
In short: as §1

[8] = target: OR10K2 (Homo sapiens) (UniProt Q6IF99)
In short: as §1

[9] = target: OR10P1 (Homo sapiens) (UniProt Q8NGE3)
In short: as §1

[10] = target: OR10J1 (Homo sapiens) (UniProt P30954)
In short: as §1

Measured: odorant receptor agonist call

Chain of OR10P1 (Homo sapiens) (Q8NGE3 whole entry): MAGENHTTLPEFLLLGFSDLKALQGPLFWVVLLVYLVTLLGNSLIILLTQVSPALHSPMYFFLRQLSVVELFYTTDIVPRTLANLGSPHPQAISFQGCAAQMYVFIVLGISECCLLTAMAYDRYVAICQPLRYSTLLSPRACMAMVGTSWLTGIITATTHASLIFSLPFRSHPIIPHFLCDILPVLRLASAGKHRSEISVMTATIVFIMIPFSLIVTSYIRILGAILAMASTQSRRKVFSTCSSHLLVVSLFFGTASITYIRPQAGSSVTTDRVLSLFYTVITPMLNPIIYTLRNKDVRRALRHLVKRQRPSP
Chain of OR10H3 (Homo sapiens) (O60404 whole entry): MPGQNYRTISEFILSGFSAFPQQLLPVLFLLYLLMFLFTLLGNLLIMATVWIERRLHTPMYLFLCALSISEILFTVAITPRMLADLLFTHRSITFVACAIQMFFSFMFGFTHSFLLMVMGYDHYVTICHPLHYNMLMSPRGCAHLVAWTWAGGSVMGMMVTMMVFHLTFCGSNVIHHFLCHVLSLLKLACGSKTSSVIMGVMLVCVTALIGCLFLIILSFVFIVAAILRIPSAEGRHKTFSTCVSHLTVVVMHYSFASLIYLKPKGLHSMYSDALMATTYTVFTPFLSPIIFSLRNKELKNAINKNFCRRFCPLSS
Chain of OR10K1 (Homo sapiens) (Q8NGX5 whole entry): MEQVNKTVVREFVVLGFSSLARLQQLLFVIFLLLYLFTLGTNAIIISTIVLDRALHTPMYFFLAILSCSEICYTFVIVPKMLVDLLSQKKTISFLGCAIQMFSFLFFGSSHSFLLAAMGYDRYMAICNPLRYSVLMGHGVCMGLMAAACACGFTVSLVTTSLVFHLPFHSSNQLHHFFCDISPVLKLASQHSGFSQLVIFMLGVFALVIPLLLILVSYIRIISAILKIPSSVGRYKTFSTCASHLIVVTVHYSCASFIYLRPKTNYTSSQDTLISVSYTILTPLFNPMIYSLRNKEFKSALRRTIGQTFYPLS
Chain of OR10H5 (Homo sapiens) (Q8NGA6 whole entry): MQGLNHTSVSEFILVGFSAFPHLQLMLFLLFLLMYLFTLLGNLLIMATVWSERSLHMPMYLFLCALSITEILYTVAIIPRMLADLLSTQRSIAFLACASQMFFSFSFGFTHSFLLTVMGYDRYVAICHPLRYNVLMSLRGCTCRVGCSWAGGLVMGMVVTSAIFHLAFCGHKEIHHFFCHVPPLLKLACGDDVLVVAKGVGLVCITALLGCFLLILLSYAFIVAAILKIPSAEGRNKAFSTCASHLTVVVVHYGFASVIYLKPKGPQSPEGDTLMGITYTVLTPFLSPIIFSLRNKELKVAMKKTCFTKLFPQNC
Chain of OR10H4 (Homo sapiens) (Q8NGA5 whole entry): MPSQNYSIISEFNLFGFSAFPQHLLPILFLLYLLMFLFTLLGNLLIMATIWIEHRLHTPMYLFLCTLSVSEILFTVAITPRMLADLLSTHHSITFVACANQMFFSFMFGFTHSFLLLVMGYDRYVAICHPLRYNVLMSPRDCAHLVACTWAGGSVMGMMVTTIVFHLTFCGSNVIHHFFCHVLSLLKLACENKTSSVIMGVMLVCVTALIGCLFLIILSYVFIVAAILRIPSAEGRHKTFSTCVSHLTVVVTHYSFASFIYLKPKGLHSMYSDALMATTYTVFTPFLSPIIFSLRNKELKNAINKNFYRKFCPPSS
Chain of OR10J3 (Homo sapiens) (Q5JRS4 whole entry): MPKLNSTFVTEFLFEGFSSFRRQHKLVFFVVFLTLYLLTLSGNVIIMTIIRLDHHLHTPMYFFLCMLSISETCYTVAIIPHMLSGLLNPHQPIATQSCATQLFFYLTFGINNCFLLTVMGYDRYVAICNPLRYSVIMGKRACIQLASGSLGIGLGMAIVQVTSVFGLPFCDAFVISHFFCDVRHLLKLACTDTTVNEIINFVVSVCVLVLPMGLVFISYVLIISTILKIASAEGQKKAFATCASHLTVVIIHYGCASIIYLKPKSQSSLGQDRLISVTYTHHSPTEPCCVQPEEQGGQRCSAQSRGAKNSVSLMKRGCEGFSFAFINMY
Chain of OR10J4 (Homo sapiens) (P0C629 whole entry F198I): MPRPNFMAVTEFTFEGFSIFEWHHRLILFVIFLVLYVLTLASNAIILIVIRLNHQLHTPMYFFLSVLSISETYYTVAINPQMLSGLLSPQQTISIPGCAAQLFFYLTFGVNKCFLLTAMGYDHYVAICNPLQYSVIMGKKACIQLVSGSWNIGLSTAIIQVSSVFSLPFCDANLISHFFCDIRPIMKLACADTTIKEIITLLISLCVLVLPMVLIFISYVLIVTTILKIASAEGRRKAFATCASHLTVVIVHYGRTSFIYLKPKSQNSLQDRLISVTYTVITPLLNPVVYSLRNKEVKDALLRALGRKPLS
Chain of OR10K2 (Homo sapiens) (Q6IF99 whole entry): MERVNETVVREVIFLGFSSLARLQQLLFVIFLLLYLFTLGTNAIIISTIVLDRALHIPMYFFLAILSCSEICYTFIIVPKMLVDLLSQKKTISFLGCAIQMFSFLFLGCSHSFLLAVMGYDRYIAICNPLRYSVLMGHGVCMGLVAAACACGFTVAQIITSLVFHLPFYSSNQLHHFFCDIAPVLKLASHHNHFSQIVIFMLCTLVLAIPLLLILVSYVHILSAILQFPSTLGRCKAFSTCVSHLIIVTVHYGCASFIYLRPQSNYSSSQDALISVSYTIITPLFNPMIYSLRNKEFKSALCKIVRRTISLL
Chain of OR10J1 (Homo sapiens) (P30954 whole entry): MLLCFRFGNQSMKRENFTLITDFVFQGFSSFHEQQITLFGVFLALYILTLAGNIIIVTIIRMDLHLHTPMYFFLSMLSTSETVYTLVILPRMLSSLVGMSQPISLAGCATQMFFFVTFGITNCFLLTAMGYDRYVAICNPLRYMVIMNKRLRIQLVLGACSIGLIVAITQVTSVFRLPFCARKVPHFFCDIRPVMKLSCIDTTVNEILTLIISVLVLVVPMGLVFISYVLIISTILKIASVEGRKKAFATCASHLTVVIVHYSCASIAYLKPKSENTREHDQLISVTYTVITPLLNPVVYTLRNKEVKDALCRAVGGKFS

CCC1CCC(=O)O1 (stereo not given)
inactive: [1]

C=CCc1ccccc1
inactive: [1]

Cc1c([N+](=O)[O-])c(C)c([N+](=O)[O-])c(C(C)(C)C)c1[N+](=O)[O-]
not listed: [10]
inactive: all other assays above

C=CCOC(=O)Cc1ccccc1
not listed: [6] | [8]
inactive: all other assays above

O=c1cc(O)c2ccccc2o1
inactive: [1]
